{"data": "Measured values gathered from unrelated publications", "target": "Serine/threonine-protein kinase D1 (PRKD1, Homo sapiens, UniProt Q15139)", "note": "Each line is one published result; the experiments were not run side by side."}
{"SMILES": "CCCOc1ccc(OC)c(F)c1C(=O)c1ccc(C(=O)N[C@@H]2CNC[C@H]2NC(=O)c2ccc3[nH]ncc3c2)cc1", "assay": "enzyme activity, inhibitor", "setting": "10 µM", "quantity": "remaining activity", "result": "53%"}
{"SMILES": "CCN(CC)c1ccc(C2=NNC(=O)CC2C)cc1[N+](=O)[O-] (stereo not shown)", "assay": "enzyme activity, inhibitor", "setting": "10 µM", "quantity": "remaining activity", "result": "14%"}
{"SMILES": "CC(C)(C)c1nc2c(s1)c1nc(N)ncc1c1ccc(NS(=O)(=O)c3c(F)cccc3F)c(F)c12", "assay": "enzyme activity, inhibitor, radiometric", "setting": "1 µM", "quantity": "remaining activity", "result": "93%"}
{"SMILES": "Cc1cnc(NC2CCOCC2)nc1-n1cnc(C(=O)NC(CN)c2cc(F)cc(Cl)c2)c1 (stereo not shown)", "assay": "enzyme activity, inhibitor, radiometric", "setting": "1 µM", "quantity": "remaining activity", "result": "0%"}
{"SMILES": "CC(C)c1ccc(NC(=O)c2cccs2)c(-c2nc3ccccc3[nH]c2=O)c1", "assay": "enzyme activity, inhibitor", "setting": "1 µM", "quantity": "activity vs control", "result": "97%"}
{"SMILES": "O=C1Nc2ccc(Cl)cc2C1=Cc1cc(Cl)c(O)c(Cl)c1", "assay": "cell-free assay", "setting": "0.5 µM", "quantity": "remaining signal", "result": "91.5%"}
{"SMILES": "O=c1nc(-c2ccccn2)sc2ccccc12", "assay": "binding, competition with immobilised ligand", "setting": "1 µM", "quantity": "remaining binding", "result": "100%"}
{"SMILES": "Nc1nc(Nc2ccccc2)sc1C(=O)c1c(F)cccc1F", "assay": "enzyme activity, inhibitor", "setting": "10 µM", "quantity": "remaining activity", "result": "46%"}
{"SMILES": "Cc1nccc(COC(=O)N2C[C@@H]3[C@@H](CNC(=O)c4ccc5[nH]nnc5c4)[C@@H]3C2)n1", "assay": "cell-free assay, competition with immobilised ligand", "setting": "1 µM", "quantity": "remaining binding", "result": "100%"}
{"SMILES": "Cc1ccc(NC(=O)c2ccc(C)c(C(F)(F)F)c2)cc1C#Cc1nn(C2CCC(O)CC2)c2ncnc(N)c12 (stereo not shown)", "assay": "cell-free assay", "setting": "10 µM", "quantity": "remaining signal", "result": "91%"}
{"SMILES": "CC(C)(C)C(=O)c1sc(NC2CCCCC2)nc1N", "assay": "enzyme activity, inhibitor", "setting": "10 µM", "quantity": "remaining activity", "result": "85%"}
{"SMILES": "Cn1cnc(Br)c1C1=CN(c2ncnc3[nH]cnc23)CCS1", "assay": "enzyme activity, inhibitor, radiometric", "setting": "2 µM", "quantity": "inhibition", "result": "91.4%"}
{"SMILES": "CN(C(=O)c1ccccc1)c1cc(N(C)c2ccc3c(c2)CCc2ccc(C(=O)NCCN4CCOCC4)cc2C3=O)ccc1F", "assay": "cell-free assay, competition with immobilised ligand", "setting": "1 µM", "quantity": "remaining binding", "result": "86%"}
{"SMILES": "Cn1c(=O)n(-c2ccc(C(C)(C)C#N)cc2)c2c3cc(-c4cnc5ccccc5c4)ccc3ncc21", "assay": "enzyme activity, inhibitor", "setting": "10 µM", "quantity": "remaining activity", "result": "107%"}
{"SMILES": "c1ccc(CNc2nc(N3CCOc4ccccc43)nc3c2CCCC3)cc1", "assay": "target engagement in cells, inhibitor, chemoproteomics", "setting": "20 mM", "quantity": "inhibition", "result": "-8.8%"}
{"SMILES": "COc1cc2ncnc(Nc3ccc(Oc4ccccc4)c(C)c3C)c2cc1OC", "assay": "enzyme activity, inhibitor", "setting": "1 µM", "quantity": "inhibition", "result": "-3%"}
{"SMILES": "CNC(=O)c1cc(Oc2ccc(NC(=O)Nc3ccc(Cl)c(C(F)(F)F)c3)cc2)ccn1", "assay": "enzyme activity, inhibitor", "setting": "0.3 µM", "quantity": "inhibition", "result": "8%"}
{"SMILES": "CNc1cccc2cc(C(=O)Nc3ccc(C(=O)O)cc3)c(=O)[nH]c12", "assay": "enzyme activity, inhibitor", "setting": "10 µM", "quantity": "inhibition", "result": "-3.9%"}
{"SMILES": "Cc1sc(C(=O)NC2COC2)cc1-n1cc(NC(=O)Nc2c(F)cccc2Cl)cn1", "assay": "enzyme activity, inhibitor", "setting": "10 µM", "quantity": "remaining activity", "result": "93.3%"}
{"SMILES": "COc1cc(/C=C/C(=O)CC(=O)/C=C/c2ccc(O)c(OC)c2)ccc1O", "assay": "enzyme activity, inhibitor", "setting": "1 µM", "quantity": "activity vs control", "result": "79%"}
{"SMILES": "CN(c1ncccc1CNc1nc(Nc2ccc3c(c2)CC(=O)N3)ncc1C(F)(F)F)S(C)(=O)=O", "assay": "enzyme activity, inhibitor", "setting": "1 µM", "quantity": "inhibition", "result": "49%"}
{"SMILES": "O=C(Nc1cnn(-c2csc(C(=O)NC3COC3)c2)c1)Nc1c(F)cccc1Cl", "assay": "enzyme activity, inhibitor", "setting": "5 µM", "quantity": "remaining activity", "result": "90.7%"}
{"SMILES": "Cc1ccc(Nc2nccc(N(C)c3ccc4c(C)n(C)nc4c3)n2)cc1S(N)(=O)=O", "assay": "enzyme activity, inhibitor", "setting": "0.3 µM", "quantity": "inhibition", "result": "9%"}
{"SMILES": "O=C(N[C@H]1CCCCC/C=C\\C2C[C@@]2(C(=O)O)NC(=O)[C@@H]2C[C@@H](Oc3ccncc3)CN2C1=O)OC1CCCC1 (stereo partly shown)", "assay": "binding, competition with immobilised ligand", "setting": "1 µM", "quantity": "remaining binding", "result": "96%"}
{"SMILES": "CC(C)(O)[C@H]1CC[C@H](Nc2ccc3ncc(-c4cccc(C(F)(F)F)c4)n3n2)CC1", "assay": "enzyme activity, inhibitor", "setting": "1 µM", "quantity": "remaining activity", "result": "99.5%"}
{"SMILES": "FC(F)(F)Oc1cccc(-c2cnc3ccc(-c4ccncc4)nn23)c1", "assay": "enzyme activity, inhibitor, radiometric", "setting": "5 µM", "quantity": "activity vs control", "result": "158%"}
{"SMILES": "CC(C)CC(=O)N1CCc2nc(-c3ccc(Br)cc3)nc(N(C)Cc3ccccc3)c2C1", "assay": "cell-free assay, competition with immobilised ligand", "setting": "0.1 µM", "quantity": "remaining binding", "result": "87%"}
{"SMILES": "Cn1cncc1C1=CN(c2ncnc3[nH]cnc23)CCS1", "assay": "enzyme activity, inhibitor, radiometric", "setting": "2 µM", "quantity": "inhibition", "result": "89.2%"}
{"SMILES": "CN([C@@H]1CCc2c(CC(=O)O)c3ccccc3n2C1)S(=O)(=O)c1ccc(F)cc1", "assay": "cell-free assay, competition with immobilised ligand", "setting": "1 µM", "quantity": "remaining binding", "result": "100%"}
{"SMILES": "COc1cc2ncnc(Nc3ccc(F)c(Cl)c3)c2cc1OCCCN1CCOCC1", "assay": "cell-free assay", "setting": "0.5 µM", "quantity": "remaining signal", "result": "85.4%"}
{"SMILES": "CC(C)(O)c1cncc(-c2nc3ccc(F)cc3n2C2CC2)c1", "assay": "cell-free assay, competition with immobilised ligand", "setting": "1 µM", "quantity": "remaining binding", "result": "100%"}
{"SMILES": "N#CCCc1ccc2c(c1)-c1[nH]c3ccc([N+](=O)[O-])cc3c1CC(=O)N2", "assay": "cell-free assay", "setting": "0.5 µM", "quantity": "remaining signal", "result": "87.5%"}
{"SMILES": "CC(=O)N1CCC(c2ccc(C(=O)NC3=NCCN3)cc2C(F)(F)F)CC1", "assay": "cell-free assay, competition with immobilised ligand", "setting": "1 µM", "quantity": "remaining binding", "result": "100%"}
{"SMILES": "Cc1ccc(C(=O)Nc2ccc(CN3CCN(C)CC3)c(C(F)(F)F)c2)cc1C#Cc1cnc2cccnn12", "assay": "enzyme activity, inhibitor", "setting": "23.5 nM", "quantity": "remaining activity", "result": "91%"}
